Bioassay records from PubChem BioAssay.
This is a sample that favours compounds with a hit; in the whole collection about 0.55% have one here.
OXTR ag – human OXTR agonists, primary screen, fluorescence, CHO-OTR cells, Fluo-8 calcium; Oxytocin receptor (Homo sapiens), P30559; Fluo-8 calcium fluorescence; normalized: DMSO 0%, oxytocin 100%; activation, % at 3 µM; actives 0.32% (n = 320,000);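 active = activation above the mean of all tested compounds plus 3 SD, cutoff set per screening run, cut at about 20% in these data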;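 also: peak over basal fluorescence ratio from a 100 s FLIPR kinetic read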
V1aR counter – agonists of human V1a receptor, primary screen, counter-screen for OXTR agonist project, fluorescence, CHO-V1R cells | Fluo-8 calcium fluorescence, agonist mode; 0% DMSO, 100% 3 nM vasopressin | Vasopressin V1a receptor (Homo sapiens), P37288 | actives 0.25% (n = 320,000) | activation, % at 3 µM;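 active = activation above the mean activation of all tested compounds plus 3 SD, per screening run, cut at about 20% in these data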;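 also: signal is peak over basal fluorescence ratio across a 100 second FLIPR read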
OXTR potentiate – human OXTR potentiators, primary screen, fluorescence, CHO-OTR cells, Fluo-8 calcium; actives 0.061% (n = 320,000); Fluo-8 calcium fluorescence, potentiator mode; 0% = oxytocin EC15, 100% = EC100; Oxytocin receptor (Homo sapiens), P30559; activation, % at 3 µM;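 active = activation above that plate's cutoff, the mean activation of tested compounds plus 3 SD, cut at about 6.6% in these data, passing the limit was not always enough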;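 also: 100% uses oxytocin at 75 nM as the full agonist control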
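Material: human OTR in CHO cells. Compound: 3.0 µM, one dose. Timing: compound 6 min at room temperature before oxytocin, 100 s read. Evaluation: % activation of max/min ratio relative to oxytocin controls. Replication: single well per compound, singlicate. Signal: Fluo-8 calcium dye fluorescence.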
TRPML3 agonist – human TRPML3 channel agonists, primary screen, cell-based, HEK293 TRPML3-YFP, Fluo-8 calcium fluorescence, 3 µM; Mucolipin-3 (Homo sapiens), Q8TDD5; 100% = the carbachol control signal; activation, % at 3 µM; actives 0.29% (n = 220,000); AID 1448, 2008;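 active = activation above its plate's cutoff, the mean activation of the plate's test wells plus 3 SD, cut at about 12% in these data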;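 also: 0% = DMSO only wells and 100% = carbachol wells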
Target sequence (Q8TDD5 whole entry, looked up): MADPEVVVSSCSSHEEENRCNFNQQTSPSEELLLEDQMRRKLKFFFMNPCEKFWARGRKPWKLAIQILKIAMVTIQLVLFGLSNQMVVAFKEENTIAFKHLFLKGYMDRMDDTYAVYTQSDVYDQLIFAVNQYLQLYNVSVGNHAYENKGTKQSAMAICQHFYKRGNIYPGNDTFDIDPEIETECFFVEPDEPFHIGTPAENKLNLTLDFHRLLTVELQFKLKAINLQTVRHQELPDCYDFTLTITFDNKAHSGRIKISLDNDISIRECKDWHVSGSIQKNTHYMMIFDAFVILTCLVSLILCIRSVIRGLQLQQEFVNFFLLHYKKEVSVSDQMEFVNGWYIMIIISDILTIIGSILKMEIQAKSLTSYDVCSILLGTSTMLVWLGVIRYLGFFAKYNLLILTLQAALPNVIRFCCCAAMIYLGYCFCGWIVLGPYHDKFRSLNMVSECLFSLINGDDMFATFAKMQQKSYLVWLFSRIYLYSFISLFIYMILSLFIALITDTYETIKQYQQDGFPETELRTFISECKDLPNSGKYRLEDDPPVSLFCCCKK
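system = HEK293 cells stably carrying human TRPML3-YFP | doses = one concentration, 3 µM nominal, 0.3% DMSO | timing = dye loading 1 h 37 °C then 30 min ambient, 125 s read | detection = Fluo-8 calcium dye fluorescence, ex 470-495, em 515-575 nm | benchmarks = high control carbachol 87 µM, low control DMSO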
zfTRPN1 agonist – zebrafish TRPN1 channel agonists, primary screen, cell-based, HEK293, calcium fluorescence; activation, % at 3 µM; HEK293 zebrafish TRPN1-YFP, Fluo-8 calcium fluorescence; 100% = response to 87 µM carbachol; actives 0.18% (n = 220,000);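 active = activation above its plate's cutoff, the mean activation of test wells on that plate plus 3 SD, cut at about 19% in these data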;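 also: 0% = DMSO alone and 100% = 87 µM carbachol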
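Material: zebrafish TRPN1-YFP in HEK293 cells; Doses: single test compound dose, 3 µM nominal, 0.3% DMSO; Timing: dye loading 1 h at 37 °C, then 30 min room temperature; Technique: intracellular calcium fluorescence with Fluo-8; Benchmarks: high carbachol 87 µM, low DMSO alone.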
TRPN1 counter – zebrafish TRPN1 channel agonists, counter-screen for TRPML3 agonist project, cell-based, HEK293 TRPN1-YFP, Fluo-8 calcium; shares compounds with TRPML3 agonist; Fluo-8 calcium fluorescence; scaled: carbachol wells 100%, DMSO wells 0%; activation, % at 3 µM; actives 10% (n = 310); AID 1525, 2009;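 active = mean activation over replicates above a set limit taken from the earlier TRPN1 channel primary screen, cut at about 19% in these data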;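 also: 100% = carbachol and 0% = 0.3% DMSO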
TRPML3 confirm – human TRPML3 channel agonists, confirmation, cell-based, HEK293 TRPML3-YFP, Fluo-8 calcium, triplicate; shares compounds with TRPML3 agonist; Fluo-8 calcium fluorescence; 100% set by carbachol, 0% by DMSO; activation, % at 3 µM; actives 80% (n = 310);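 active = activation above a set limit derived from the earlier primary screen, cut at about 12% in these data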
Active calls of the source: *.

Results for Cc1nnc(SCC(=O)N(CC(C)C)C2CCS(=O)(=O)C2)s1 (stereo not drawn) ?
OXTR ag: -0.4; V1aR counter: 0.3; OXTR potentiate: -1.7

How did S=C(NC1CCCCC1)N1CCOCCOCCN(C(=S)NC2CCCCC2)CCOCC1 do in these assays?
OXTR ag: -3.9; V1aR counter: 0.0; OXTR potentiate: -11.2; TRPML3 agonist: 18.1*; zfTRPN1 agonist: 0.8; TRPN1 counter: -0.8; TRPML3 confirm: 33.0*

How did Cc1cc(C(=O)N2CCN(S(=O)(=O)c3ccc(F)c(Cl)c3)CC2)c(C)o1 do in these assays?
OXTR ag: -1.1; V1aR counter: -0.2; OXTR potentiate: -0.6

How did COC(=O)c1cc(S(=O)(=O)N(C)C2CCCCC2)oc1C do in these assays?
OXTR ag: -2.6; V1aR counter: -1.1; OXTR potentiate: -7.5; TRPML3 agonist: 4.5; zfTRPN1 agonist: -1.7

How did CC(C)[C@H](NS(=O)(=O)c1ccccc1)C(=O)OCC(=O)Nc1ccccc1Sc1ccccc1 do in these assays?
OXTR ag: -0.3; V1aR counter: 0.3; OXTR potentiate: -11.3; TRPML3 agonist: 41.6*; zfTRPN1 agonist: -3.0; TRPN1 counter: 0.5; TRPML3 confirm: 65.9*

How did COc1ccccc1-c1ccc(/C=C2\C=CC(=O)O2)o1 do in these assays?
OXTR ag: 49.9*; V1aR counter: 43.5*; OXTR potentiate: -19.8; TRPML3 agonist: 13.7*; zfTRPN1 agonist: 17.3; TRPN1 counter: 21.2*; TRPML3 confirm: 12.7*

How did CCCN(CCC)S(=O)(=O)c1ccc(C(=O)N2CCCc3ccccc32)cc1 do in these assays?
OXTR ag: -1.0; V1aR counter: 0.4; OXTR potentiate: -7.2; TRPML3 agonist: 133.3*; zfTRPN1 agonist: 6.4; TRPN1 counter: 6.3; TRPML3 confirm: 104.0*

How did CC1(C)CSC(=S)N1S(=O)(=O)c1ccccc1 do in these assays?
OXTR ag: 0.6; V1aR counter: -0.3; OXTR potentiate: 1.4; TRPML3 agonist: 32.0*; zfTRPN1 agonist: 0.0; TRPN1 counter: 0.9; TRPML3 confirm: 20.4*

What do the screens show for `CCOc1cc(N2CCOCC2)c(OCC)cc1NC(=O)COC(=O)c1ccc([N+](=O)[O-])o1`?
OXTR ag: 0.3; V1aR counter: 0.4; OXTR potentiate: -8.2

How did O=C(c1ccc([N+](=O)[O-])cc1)N(Cc1ccc(Cl)cc1Cl)N1C(=O)CCCC1=O do in these assays?
OXTR ag: -0.8; V1aR counter: -0.9; OXTR potentiate: -6.0; TRPML3 agonist: 15.5*; zfTRPN1 agonist: 2.0; TRPN1 counter: 1.9; TRPML3 confirm: 24.6*

How did COC(=O)Cc1ccc(NC(=S)Nc2cccc(C)n2)cc1 do in these assays?
OXTR ag: -2.0; V1aR counter: -0.7; OXTR potentiate: -5.2; TRPML3 agonist: 1.4; zfTRPN1 agonist: -0.2

How did CCOc1c(OC(C)=O)ccc(/C=C/c2ccc3cccc(OC(C)=O)c3n2)c1[N+](=O)[O-] do in these assays?
OXTR ag: -0.2; V1aR counter: -0.1; OXTR potentiate: -8.6; TRPML3 agonist: 0.2; zfTRPN1 agonist: 0.1

What do the screens show for `CCC[C@@H]1C[C@@H](C(=O)NC(C(C)Cl)[C@H]2O[C@H](SC)[C@H](O)[C@@H](O)[C@H]2O)N(C)C1` (stereo partly drawn)?
OXTR ag: 0.2; V1aR counter: 0.3; OXTR potentiate: 5.5

How did CCOc1ccc(C(C)NC(=O)c2ccc3c(c2)NC(=O)C(C)S3)cc1OCC (stereo not drawn) do in these assays?
OXTR ag: -2.2; V1aR counter: 0.0; OXTR potentiate: 0.5
